Test results from paper PMC8552233 (ACS Omega, 2021).
Like-named read-outs stand apart in the source and are kept apart here.

What was measured:
[1] = molecular target: T1, P. falciparum IspC (Plasmodium falciparum, UniProt O96693); conditions: cited from earlier work
T1 sequence (O96693 73-488): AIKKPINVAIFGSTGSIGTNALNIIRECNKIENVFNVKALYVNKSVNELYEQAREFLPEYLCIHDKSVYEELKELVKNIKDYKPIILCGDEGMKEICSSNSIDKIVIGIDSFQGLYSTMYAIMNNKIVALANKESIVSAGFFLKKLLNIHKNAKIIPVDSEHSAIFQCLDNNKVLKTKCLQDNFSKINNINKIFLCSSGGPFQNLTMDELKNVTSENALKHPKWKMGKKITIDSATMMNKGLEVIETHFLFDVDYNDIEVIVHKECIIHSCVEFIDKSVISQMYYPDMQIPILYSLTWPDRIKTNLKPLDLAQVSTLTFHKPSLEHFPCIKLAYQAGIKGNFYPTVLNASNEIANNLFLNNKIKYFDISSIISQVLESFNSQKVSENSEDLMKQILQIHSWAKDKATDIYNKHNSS

[2] = cited from earlier work
[3] = molecular target: T1, P. falciparum IspC; assay: Mechanism of inhibition; type: biochemical; conditions: for mode of inhibition with respect to DXP / mode of inhibition with respect to NADPH: Lineweaver-Burk plots; for mode of inhibition with respect to DXP: DXP varied 50-400 μM, NADPH 150 μM; for mode of inhibition with respect to NADPH: NADPH varied 6-30 μM, DXP 144 μM
Summary of the method: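 N-terminal His6-tagged recombinant enzyme, expressed in E. coli Rosetta2(DE3) and purified by TALON affinity chromatography. […] NADPH oxidation read at 340 nm. Mode taken from Lineweaver–Burk linear fits, Ki from secondary plots; at least triplicate.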

[4] = molecular target: T1, P. falciparum IspC; assay: P. falciparum IspC inhibition assay; type: biochemical
Summary of the method: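 His6-tagged recombinant enzyme (E. coli Rosetta2(DE3), TALON-purified), 0.86 μM in 100 mM Tris pH 7.8, 25 mM MgCl2. Preincubated 10 min at 37 °C with inhibitor, then 150 μM NADPH added for 5 min. Reaction started with 144 μM DXP and A340 followed at 37 °C. IC50 from nonlinear sigmoidal fit of fractional activity versus inhibitor concentration; duplicate.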

[5] = test system: Mycobacterium tuberculosis; conditions: antibacterial activity; cited from earlier work

| Structure (SMILES) | mode of inhibition with respect to DXP [1] | mode of inhibition with respect to NADPH [1] | serum half-life [2] | mode of inhibition with respect to DXP [3] | mode of inhibition with respect to NADPH [3] | IC50 [4] [nM] | Ki relative to DXP, fold higher than that of 3c ([3]; 1d versus 3c) [fold] | Ki [3] [nM] | MIC [5] [µg/mL] |
| --- | --- | --- | --- | --- | --- | --- | --- | --- | --- |
| O=CN(O)CCCP(=O)(O)O [1a, fosmidomycin] | competitive | uncompetitive | short | – | – | – | – | – | – |
| O=C(CCc1ccccc1)N(O)C/C=C/P(=O)([O-])O.[Na+] [1b, Sodium Hydrogen [(1E)-3-(N-hydroxy-3-phenylpropanamido)prop-1-en-1-yl]phosphonate] | – | – | – | competitive | uncompetitive | 1310 | – | – | – |
| CC(=O)N(C/C=C/P(=O)([O-])O)OCc1ccc(-c2ccccc2)cc1.[Na+] [1d] | – | – | – | competitive | competitive | 5670 | 3 | – | – |
| CC(=O)N(O)CCCP(=O)(O)O [2a, FR900098] | competitive | uncompetitive | short | competitive | uncompetitive | – | – | 9 | > 500 |
| O=C(CCCc1ccccc1)N(O)C/C=C/P(=O)([O-])O.[Na+] [2b, Sodium Hydrogen [(1E)-3-(N-hydroxy-4-phenylbutanamido)prop-1-en-1-yl]phosphonate] | – | – | – | competitive | uncompetitive | 900 | – | – | – |
| CCCCC(=O)N(O)CCCP(=O)([O-])O.[Na+] [3a, Sodium Hydrogen-3-(N-hydroxypentanamido)propylphosphonate] | – | – | – | competitive | uncompetitive | 2450 | – | – | – |
| CC(=O)N(CCCP(=O)([O-])O)OCc1ccc(-c2ccccc2)cc1.[Na+] [3c] | – | – | – | competitive | competitive | 804 | – | – | – |
| O=C(CCCc1ccccc1)N(O)CCCP(=O)([O-])O.[Na+] [4a] | – | – | – | competitive | uncompetitive | 1340 | – | – | – |
